In ChEMBL document CHEMBL1143838, “Candida albicans and Candida dubliniensis respond differently to echinocandin antifungal agents in vitro” (2007):
Converted amounts (≈) assume the structure as drawn. *1 amine or outer side, *2 acyl side, *3 side chain or, on linkers, in order; H or OH if unused. Where a SMILES comes first, the peptide text is derived from it. Bridges are numbered along the chain shown (N, C = ends). [ ]: non-standard residue; d: D form. The star is where a group is joined. pTerphenylCO(4''-OnC5H11) = CCCCCOc1ccc(-c2ccc(-c3ccc(C(=O)*)cc3)cc2)cc1; Orn(4R-OH,5R-OH) = O=C([C@H](C[C@@H](O)[C@@H](O)N[*:3])N[*:1])[*:2]; hTyr(3S-OH,4S-OH) = N[C@H](C(=O)O)[C@H](O)[C@@H](O)c1ccc(O)cc1; Pro(3S-OH,4S-Me) = C[C@H]1CN[C@H](C(=O)O)[C@H]1O; Hyp = O=C(O)[C@@H]1C[C@@H](O)CN1

What was measured:
Type in all cases: functional
Candida albicans [1] = test: Antifungal activity against Candida albicans SC5314 after 24 hrs by EUCAST test; conditions: SC5314, 24 h
Procedure, shortened: (§1)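 EUCAST broth microdilution with aqueous doubling dilutions of drug. Inoculum grown overnight at 30°C in NGY, then added to MOPS-buffered RPMI 1640 with 2% glucose at an initial 10^5 yeasts/ml. Incubated 35°C for 24 h. MICs taken from triplicate spectrophotometric dose-response data as 50% and 80% growth-reduction endpoints.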

Candida albicans [2] = test: Antifungal activity against Candida albicans Y109 after 24 hrs by CLSI M27-A test
Procedure, shortened: (§2)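 CLSI M27-A broth microdilution with aqueous doubling dilutions of drug. Inoculum grown overnight at 30°C in NGY medium, then added to MOPS-buffered RPMI 1640 at an initial 10^3 yeasts/ml. Incubated 35°C for 24 h. MIC read visually as the lowest concentration giving a marked decrease in visible growth; paradoxical or trailing growth noted.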

Candida parapsilosis [3] = test: Antifungal activity against Candida parapsilosis ATCC 22019 after 24 hrs by CLSI M27-A test; conditions: Lodderomyces parapsilosis, ATCC 22019, 24 h
Procedure, shortened: (§3)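 Broth microdilution with echinocandins as aqueous doubling dilutions. Yeasts were grown overnight at 30°C in NGY and seeded at 10^3 yeasts/ml initial concentration in MOPS-buffered RPMI 1640, then incubated at 35°C for 24 h. The MIC was read visually as the lowest concentration giving a marked decrease in visible growth; paradoxical or trailing growth was noted.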

Candida dubliniensis [4] = test: Antifungal activity against Candida dubliniensis SCS65875C after 24 hrs by CLSI M27-A test; procedure, shortened: as §3
Candida dubliniensis [5] = test: Antifungal activity against Candida dubliniensis SCS17154969-2 after 24 hrs by EUCAST test
Procedure, shortened: (§4)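 Yeasts were grown overnight at 30°C in NGY, then inoculated at 10^5 yeasts/ml initial concentration into MOPS-buffered RPMI 1640 with 2% glucose containing aqueous doubling dilutions of drug. Plates were held at 35°C for 24 h. MICs came from triplicate spectrophotometric dose-response data at 50% and 80% growth-reduction endpoints. Trailing meant a >100-fold gap between these endpoints; paradoxical meant regrowth ≥5% above the curve minimum.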

Candida albicans [6] = test: Antifungal activity against Candida albicans T28 after 24 hrs by CLSI M27-A test; procedure, shortened: as §2
Candida dubliniensis [7] = test: Antifungal activity against Candida dubliniensis IK after 24 hrs by EUCAST test; procedure, shortened: as §4
Candida albicans [8] = test: Antifungal activity against Candida albicans T26 after 24 hrs by CLSI M27-A test; procedure, shortened: as §2
Candida albicans [9] = test: Antifungal activity against Candida albicans SCS67023C after 24 hrs by EUCAST test; procedure, shortened: as §1
Candida dubliniensis [10] = test: Antifungal activity against Candida dubliniensis AMCC after 24 hrs by EUCAST test; procedure, shortened: as §1
Candida albicans [11] = test: Antifungal activity against Candida albicans T32 after 24 hrs by CLSI M27-A test; procedure, shortened: as §2
Candida albicans [12] = test: Antifungal activity against Candida albicans T25 after 24 hrs by EUCAST test; procedure, shortened: as §1
Candida albicans [13] = test: Antifungal activity against Candida albicans JIMS132203 after 24 hrs by EUCAST test; procedure, shortened: as §1
Candida dubliniensis [14] = test: Antifungal activity against Candida dubliniensis ST after 24 hrs by EUCAST test; procedure, shortened: as §4
Candida dubliniensis [15] = test: Antifungal activity against Candida dubliniensis SCS59662 after 24 hrs by EUCAST test; procedure, shortened: as §4
Candida dubliniensis [16] = test: Antifungal activity against Candida dubliniensis SCS59662 after 24 hrs by CLSI M27-A test; procedure, shortened: as §3
Candida albicans [17] = test: Antifungal activity against Candida albicans JIMS101103 after 24 hrs by EUCAST test; procedure, shortened: as §1
Candida dubliniensis [18] = test: Antifungal activity against Candida dubliniensis AMCC after 24 hrs by CLSI M27-A test; procedure, shortened: as §2
Candida dubliniensis [19] = test: Antifungal activity against Candida dubliniensis J930936 after 24 hrs by CLSI M27-A test; procedure, shortened: as §3
Candida albicans [20] = test: Antifungal activity against Candida albicans T32 after 24 hrs by EUCAST test; procedure, shortened: as §1
Candida parapsilosis [21] = test: Antifungal activity against Candida parapsilosis ATCC 22019 after 24 hrs by EUCAST test; conditions: Lodderomyces parapsilosis, ATCC 22019, 24 h; procedure, shortened: as §4
Candida dubliniensis [22] = test: Antifungal activity against Candida dubliniensis 75/043 after 24 hrs by CLSI M27-A test; procedure, shortened: as §2
Candida dubliniensis [23] = test: Antifungal activity against Candida dubliniensis KR after 24 hrs by EUCAST test; procedure, shortened: as §4
Candida albicans [24] = test: Antifungal activity against Candida albicans NR4 after 24 hrs by CLSI M27-A test; procedure, shortened: as §2
Candida dubliniensis [25] = test: Antifungal activity against Candida dubliniensis 81/060 after 24 hrs by EUCAST test; procedure, shortened: as §1
Candida albicans [26] = test: Antifungal activity against Candida albicans JIMS132203 after 24 hrs by CLSI M27-A test; procedure, shortened: as §2
Candida albicans [27] = test: Antifungal activity against Candida albicans HK04M102095 after 24 hrs by EUCAST test; procedure, shortened: as §1
Candida albicans [28] = test: Antifungal activity against Candida albicans B06-341 after 24 hrs by CLSI M27-A test; procedure, shortened: as §2
Candida dubliniensis [29] = test: Antifungal activity against Candida dubliniensis Leic875 after 24 hrs by EUCAST test; procedure, shortened: as §4
Candida albicans [30] = test: Antifungal activity against Candida albicans B06-341 after 24 hrs by EUCAST test; procedure, shortened: as §1
Candida dubliniensis [31] = test: Antifungal activity against Candida dubliniensis 90/033 after 24 hrs by EUCAST test; procedure, shortened: as §1
Candida albicans [32] = test: Antifungal activity against Candida albicans NR2 after 24 hrs by CLSI M27-A test; procedure, shortened: as §2
Candida dubliniensis [33] = test: Antifungal activity against Candida dubliniensis 75/043 after 24 hrs by EUCAST test; procedure, shortened: as §1
Candida dubliniensis [34] = test: Antifungal activity against Candida dubliniensis KR after 24 hrs by CLSI M27-A test; procedure, shortened: as §3
Candida albicans [35] = test: Antifungal activity against Candida albicans T28 after 24 hrs by EUCAST test; procedure, shortened: as §1
Candida albicans [36] = test: Antifungal activity against Candida albicans SCS140136P after 24 hrs by CLSI M27-A test; procedure, shortened: as §2
Candida dubliniensis [37] = test: Antifungal activity against Candida dubliniensis FS after 24 hrs by EUCAST test; procedure, shortened: as §4
Candida albicans [38] = test: Antifungal activity against Candida albicans AM2003/0083 after 24 hrs by CLSI M27-A test; procedure, shortened: as §2
Candida dubliniensis [39] = test: Antifungal activity against Candida dubliniensis Leic952 after 24 hrs by CLSI M27-A test; procedure, shortened: as §3
Candida dubliniensis [40] = test: Antifungal activity against Candida dubliniensis B71507 after 24 hrs by EUCAST test; procedure, shortened: as §4
Candida dubliniensis [41] = test: Antifungal activity against Candida dubliniensis B71507 after 24 hrs by CLSI M27-A test; procedure, shortened: as §3
Candida albicans [42] = test: Antifungal activity against Candida albicans NCPF6525 after 24 hrs by CLSI M27-A test; procedure, shortened: as §2
Candida albicans [43] = test: Antifungal activity against Candida albicans SCS140136P after 24 hrs by EUCAST test; procedure, shortened: as §1
Candida dubliniensis [44] = test: Antifungal activity against Candida dubliniensis J931021 after 24 hrs by EUCAST test; procedure, shortened: as §4
Candida dubliniensis [45] = test: Antifungal activity against Candida dubliniensis SCS17154969-1 after 24 hrs by CLSI M27-A test; procedure, shortened: as §3
Candida dubliniensis [46] = test: Antifungal activity against Candida dubliniensis Leic952 after 24 hrs by EUCAST test; procedure, shortened: as §4
Candida albicans [47] = test: Antifungal activity against Candida albicans NR3 after 24 hrs by CLSI M27-A test; procedure, shortened: as §2
Candida dubliniensis [48] = test: Antifungal activity against Candida dubliniensis SCS17154969-1 after 24 hrs by EUCAST test; procedure, shortened: as §4

Compound: CCCCCOc1ccc(-c2ccc(-c3ccc(C(=O)N[C@H]4C[C@@H](O)[C@@H](O)NC(=O)[C@@H]5[C@@H](O)[C@@H](C)CN5C(=O)[C@H]([C@@H](C)O)NC(=O)[C@H]([C@H](O)[C@@H](O)c5ccc(O)cc5)NC(=O)[C@@H]5C[C@@H](O)CN5C(=O)[C@H]([C@@H](C)O)NC4=O)cc3)cc2)cc1 [ANIDULAFUNGIN] ({pTerphenylCO(4''-OnC5H11)}-[Orn(4R-OH,5R-OH)]T[Hyp][hTyr(3S-OH,4S-OH)]T[Pro(3S-OH,4S-Me)]; lactam 1-C)
- MIC50 (Candida albicans [1]): ≤ 0.032 µg/mL
- MIC50 (Candida albicans [2]): 0.25 µg/mL (≈ 0.219 µM)
- MIC50 (Candida parapsilosis [3]): 0.5 µg/mL (≈ 0.438 µM)
- MIC50 (Candida dubliniensis [4]): ≤ 0.032 µg/mL
- MIC50 (Candida dubliniensis [5]): 0.063 µg/mL (≈ 0.0553 µM)
- MIC50 (Candida albicans [6]): ≤ 0.032 µg/mL
- MIC50 (Candida dubliniensis [7]): ≤ 0.032 µg/mL
- MIC50 (Candida albicans [8]): 1 µg/mL (≈ 0.877 µM)
- MIC50 (Candida albicans [9]): ≤ 0.032 µg/mL
- MIC50 (Candida dubliniensis [10]): ≤ 0.032 µg/mL
- MIC50 (Candida albicans [11]): ≤ 0.032 µg/mL
- MIC50 (Candida albicans [12]): 0.5 µg/mL (≈ 0.438 µM)
- MIC50 (Candida albicans [13]): ≤ 0.032 µg/mL
- MIC50 (Candida dubliniensis [14]): ≤ 0.032 µg/mL
- MIC50 (Candida dubliniensis [15]): ≤ 0.032 µg/mL
- MIC50 (Candida dubliniensis [16]): ≤ 0.032 µg/mL
- MIC50 (Candida albicans [17]): ≤ 0.032 µg/mL
- MIC50 (Candida dubliniensis [18]): ≤ 0.032 µg/mL
- MIC50 (Candida dubliniensis [19]): ≤ 0.032 µg/mL
- MIC50 (Candida albicans [20]): ≤ 0.032 µg/mL
- MIC50 (Candida parapsilosis [21]): 0.5 µg/mL (≈ 0.438 µM)
- MIC50 (Candida dubliniensis [22]): ≤ 0.032 µg/mL
- MIC50 (Candida dubliniensis [23]): ≤ 0.032 µg/mL
- MIC50 (Candida albicans [24]): 0.25 µg/mL (≈ 0.219 µM)
- MIC50 (Candida dubliniensis [25]): ≤ 0.032 µg/mL
- MIC50 (Candida albicans [26]): ≤ 0.032 µg/mL
- MIC50 (Candida albicans [27]): ≤ 0.032 µg/mL
- MIC50 (Candida albicans [28]): 0.13 µg/mL (≈ 0.114 µM)
- MIC50 (Candida dubliniensis [29]): ≤ 0.032 µg/mL
- MIC50 (Candida albicans [30]): 0.13 µg/mL (≈ 0.114 µM)
- MIC50 (Candida dubliniensis [31]): 8 µg/mL (≈ 7.02 µM)
- MIC50 (Candida albicans [32]): 0.5 µg/mL (≈ 0.438 µM)
- MIC50 (Candida dubliniensis [33]): ≤ 0.032 µg/mL
- MIC50 (Candida dubliniensis [34]): ≤ 0.032 µg/mL
- MIC50 (Candida albicans [35]): ≤ 0.032 µg/mL
- MIC50 (Candida albicans [36]): ≤ 0.032 µg/mL
- MIC50 (Candida dubliniensis [37]): 4 µg/mL (≈ 3.51 µM)
- MIC50 (Candida albicans [38]): ≤ 0.032 µg/mL
- MIC50 (Candida dubliniensis [39]): ≤ 0.032 µg/mL
- MIC50 (Candida dubliniensis [40]): 0.25 µg/mL (≈ 0.219 µM)
- MIC50 (Candida dubliniensis [41]): ≤ 0.032 µg/mL
- MIC50 (Candida albicans [42]): 0.13 µg/mL (≈ 0.114 µM)
- MIC50 (Candida albicans [43]): ≤ 0.032 µg/mL
- MIC50 (Candida dubliniensis [44]): 16 µg/mL (≈ 14 µM)
- MIC50 (Candida dubliniensis [45]): ≤ 0.032 µg/mL
- MIC50 (Candida dubliniensis [46]): 8 µg/mL (≈ 7.02 µM)
- MIC50 (Candida albicans [47]): 1 µg/mL (≈ 0.877 µM)
- MIC50 (Candida dubliniensis [48]): ≤ 0.032 µg/mL
